Measurements published in ChEMBL document CHEMBL4130442, “Design, synthesis and structure-activity relationship studies of a focused library of pyrimidine moiety with anti-proliferative and anti-metastasis activities in triple negative breast cancer” (Eur J Med Chem, 2017).

Experiments:
Type in all cases: functional, cell-based
[1] = test system: MDA-MB-231; assay: Antiproliferative activity against human MDA-MB-231 cells incubated for 24 hrs by MTT assay; conditions: MDA-MB-231, 24 h
In short: (§1)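 MDA-MB-231 cells grown in DMEM with 10% FBS under 5% CO2 were seeded at 5×10^4 cells/ml. After 24 h, a concentration series was added for 24, 48 or 72 h and viability was read by MTT. IC50 is mean ± SD of triplicates.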

[2] = test system: MDA-MB-231; assay: Antiproliferative activity against human MDA-MB-231 cells incubated for 72 hrs by MTT assay; conditions: MDA-MB-231, 72 h; in short: as §1
[3] = test system: MDA-MB-231; assay: Antiproliferative activity against human MDA-MB-231 cells incubated for 48 hrs by MTT assay; conditions: MDA-MB-231, 48 h; in short: as §1

IC50 [1]	Compound	further results
24.7 µM	CN1CCN(CC(=O)N2CCN(c3nccc(Oc4cc(Cl)cc(Cl)c4)n3)CC2)CC1	–
> 50 µM	CC(C)(C)c1ccc(S(=O)(=O)N2CCN(c3nccc(Oc4cc(Cl)cc(Cl)c4)n3)CC2)cc1	–
12.5 µM	O=C(c1ccc(C(F)(F)F)cc1)N1CCN(c2nccc(Oc3cc(Cl)cc(Cl)c3)n2)CC1	–
> 50 µM	CC(=O)Nc1ccc(C(=O)N2CCN(c3nccc(Oc4cc(Cl)cc(Cl)c4)n3)CC2)cc1	–
6.74 µM	O=C(Nc1cc(C(F)(F)F)cc(C(F)(F)F)c1)N1CCN(c2nccc(Oc3cc(Cl)cc(Cl)c3)n2)CC1	–
37.8 µM	O=C(c1cccc(Cl)c1)N1CCN(c2nccc(Oc3cc(Cl)cc(Cl)c3)n2)CC1	–
7.9 µM	O=C(Nc1cccc(Cl)c1)N1CCN(c2nccc(Oc3cc(Cl)cc(Cl)c3)n2)CC1	–
1.59 µM	O=C(Nc1ccccc1Cl)N1CCN(c2nccc(NCc3ccccc3)n2)CC1	–
> 50 µM	Cc1cccc(C(=O)N2CCN(c3nccc(Oc4cc(Cl)cc(Cl)c4)n3)CC2)c1	–
1.54 µM	O=C(Nc1ccc(C(F)(F)F)cc1)N1CCN(c2nccc(Oc3cc(Cl)cc(Cl)c3)n2)CC1	–
46.8 µM	COc1ccc(S(=O)(=O)N2CCN(c3nccc(Oc4cc(Cl)cc(Cl)c4)n3)CC2)cc1	–
55.5 µM	C#Cc1cccc(Nc2ncnc3cc(OCCOC)c(OCCOC)cc23)c1 [ERLOTINIB]	IC50 [2]: 30.1 µM; IC50 [3]: 33.5 µM
18.4 µM	O=C(c1cccc(O)c1)N1CCN(c2nccc(Oc3cc(Cl)cc(Cl)c3)n2)CC1	–
> 50 µM	O=C(c1ccc2c(c1)OCO2)N1CCN(c2nccc(Oc3cc(Cl)cc(Cl)c3)n2)CC1	–
1.24 µM	COc1cccc(Nc2ccnc(N3CCN(C(=O)Nc4ccc(C(F)(F)F)cc4)CC3)n2)c1	–
24.8 µM	N#Cc1ccc(S(=O)(=O)N2CCN(c3nccc(Oc4cc(Cl)cc(Cl)c4)n3)CC2)cc1	–
> 50 µM	O=C(c1ccccc1F)N1CCN(c2nccc(Oc3cc(Cl)cc(Cl)c3)n2)CC1	–
11.8 µM	O=C(c1ccc(Cl)cc1Cl)N1CCN(c2nccc(Oc3cc(Cl)cc(Cl)c3)n2)CC1	–
37.6 µM	O=C(CN1CCOCC1)N1CCN(c2nccc(Oc3cc(Cl)cc(Cl)c3)n2)CC1	–
> 50 µM	O=C([C@H]1Cc2ccccc2N1)N1CCN(c2nccc(Oc3cc(Cl)cc(Cl)c3)n2)CC1	–
35.2 µM	O=C(c1ccc[nH]1)N1CCN(c2nccc(Oc3cc(Cl)cc(Cl)c3)n2)CC1	–

IC50 [1]	Compound	further results
16.4 µM	COc1ccc(NC(=O)N2CCN(c3nccc(Oc4cc(Cl)cc(Cl)c4)n3)CC2)cc1	–
> 50 µM	O=S(=O)(c1ccccc1)N1CCN(c2nccc(Oc3cc(Cl)cc(Cl)c3)n2)CC1	–
11.3 µM	COc1cccc(Nc2ccnc(N3CCN(C(=O)c4ccc(Cl)cc4Cl)CC3)n2)c1	–
16.7 µM	O=C(c1cc(Cl)ccn1)N1CCN(c2nccc(Oc3cc(Cl)cc(Cl)c3)n2)CC1	–
11.6 µM	Cc1ccc(NC(=O)N2CCN(c3nccc(Oc4cc(Cl)cc(Cl)c4)n3)CC2)cc1	–
24.8 µM	O=S(=O)(c1cccnc1)N1CCN(c2nccc(Oc3cc(Cl)cc(Cl)c3)n2)CC1	–
5.26 µM	COc1cccc(Nc2ccnc(N3CCN(C(=O)Nc4ccccc4Cl)CC3)n2)c1	–
11 µM	O=C(Nc1ccccc1Cl)N1CCN(c2nccc(Oc3cc(Cl)cc(Cl)c3)n2)CC1	–
2.45 µM	O=C(Nc1ccc(C(F)(F)F)cc1)N1CCN(c2nccc(NCc3ccccc3)n2)CC1	–
2.8 µM	COc1cccc(Nc2cc(N3CCN(C(=O)Nc4ccccc4Cl)CC3)ncn2)c1	–
16.8 µM	COc1ccccc1S(=O)(=O)N1CCN(c2nccc(Oc3cc(Cl)cc(Cl)c3)n2)CC1	–
> 50 µM	O=C1CC[C@@H](C(=O)N2CCN(c3nccc(Oc4cc(Cl)cc(Cl)c4)n3)CC2)N1	–
> 50 µM	O=S(=O)(c1ccc(F)cc1)N1CCN(c2nccc(Oc3cc(Cl)cc(Cl)c3)n2)CC1	–
9.79 µM	O=C(c1ccc(Cl)cc1Cl)N1CCN(c2nccc(NCc3ccccc3)n2)CC1	–
17.9 µM	O=C(c1cccc(C(F)(F)F)c1)N1CCN(c2nccc(Oc3cc(Cl)cc(Cl)c3)n2)CC1	–
46.8 µM	O=C(Nc1ccc2ccccc2c1)N1CCN(c2nccc(Oc3cc(Cl)cc(Cl)c3)n2)CC1	–
> 50 µM	O=C(c1ccc2ncccc2c1)N1CCN(c2nccc(Oc3cc(Cl)cc(Cl)c3)n2)CC1	–
7.23 µM	COc1cccc(Nc2cc(N3CCN(C(=O)c4ccc(Cl)cc4Cl)CC3)ncn2)c1	–
34.8 µM	Cc1cnc(C(=O)N2CCN(c3nccc(Oc4cc(Cl)cc(Cl)c4)n3)CC2)cn1	–
> 50 µM	CC(C)(C(=O)N1CCN(c2nccc(Oc3cc(Cl)cc(Cl)c3)n2)CC1)c1cc(C(F)(F)F)cc(C(F)(F)F)c1	–
